From ChEMBL document CHEMBL1155482, “Synthesis, anticancer activity and apoptosis inducing ability of anthranilamide-PBD conjugates” (2010)
Counter-ions that a name gives are not always drawn. The source made the active and inactive calls. The rule behind the calls is not given here.

How the values were obtained:
ZR-75-1 = test: Cytotoxicity against human ZR-75-1 cells after 48 hrs by SRB assay; type: functional; conditions: ZR-75-1, 48 h
In short: (§1)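 Sulforhodamine B assay estimating cell density from cellular protein content, run on human cancer lines of lung, breast, oral, colon, cervix, ovary and prostate origin, with GI50 values derived.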

KB = test: Cytotoxicity against human KB cells after 48 hrs by SRB assay; type: functional; in short: as §1
COLO 205 = test: Cytotoxicity against human COLO205 cells after 48 hrs by SRB assay; type: functional; conditions: COLO 205, 48 h; in short: as §1
[1] = Cytotoxicity against human DWD cells after 48 hrs by SRB assay; type: functional; in short: as §1
SiHa = test: Cytotoxicity against human SiHa cells after 48 hrs by SRB assay; type: functional; in short: as §1
[2] = Cytotoxicity against human Gurav cells after 48 hrs by SRB assay; type: functional; in short: as §1
A2780 = test: Cytotoxicity against human A2780 cells after 48 hrs by SRB assay; type: functional; conditions: A2780, 48 h; in short: as §1
MCF7 = test: Cytotoxicity against human MCF7 cells after 48 hrs by SRB assay; type: functional; conditions: MCF7, 48 h; in short: as §1
HOP-62 = test: Cytotoxicity against human HOP62 cells after 48 hrs by SRB assay; type: functional; conditions: HOP-62, 48 h; in short: as §1
A549 = test: Cytotoxicity against human A549 cells after 48 hrs by SRB assay; type: functional; conditions: A549, 48 h; in short: as §1
PC-3 = test: Cytotoxicity against human PC3 cells after 48 hrs by SRB assay; type: functional; conditions: PC-3, 48 h; in short: as §1
A-375 [3] = test: Cell cycle arrest in human A375 cells assessed as accumulation at S phase at 1 uM by FACS analysis; type: functional
In short: (§2)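 A375 cells were exposed to compound for 24 h, and cell cycle distribution was measured by FACS. The sub-G1 peak (labelled G0) was scored as the apoptotic cell percentage and compared with untreated control cells.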

A-375 [4] = test: Antitumor activity against human A375 cells assessed as cell viability at 1 uM after 24 hrs by MTT assay; type: functional, cell-based
A-375 [5] = test: Cell cycle arrest in human A375 cells assessed as accumulation at G0/G1 phase at 1 uM by FACS analysis; type: functional; in short: as §2
A-375 [6] = test: Cell cycle arrest in human A375 cells assessed as accumulation at G2/M phase at 1 uM by FACS analysis; type: functional; in short: as §2
A-375 [7] = test: Induction of apoptosis in human A375 cells assessed as cells in dub G1 phase at 1 uM after 24 hrs by FACS analysis; type: functional; in short: as §2
A-375 [8] = test: Induction of apoptosis in human A375 cells assessed as caspase 3 activation at 1 uM after 24 hrs by fluorimetry; type: functional, cell-based
In short: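 Caspase-3 activity in treated A375 cells was measured by fluorimetry relative to untreated cells.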

[9] = target: T1, Type II restriction enzyme BamHI (Bacillus amyloliquefaciens) (UniProt P23940); test: Inhibition of Bacillus amyloliquifaction Bam H1-mediated restriction digestion of pBR322 at 4 uM by RED 100 assay
T1 sequence (whole entry): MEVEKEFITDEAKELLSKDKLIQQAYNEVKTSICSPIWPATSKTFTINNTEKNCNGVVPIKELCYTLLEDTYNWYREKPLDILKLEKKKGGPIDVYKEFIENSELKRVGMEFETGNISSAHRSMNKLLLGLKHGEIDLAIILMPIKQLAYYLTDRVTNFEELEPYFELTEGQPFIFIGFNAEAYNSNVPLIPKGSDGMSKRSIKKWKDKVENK
In short: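 Restriction enzyme digestion (RED 100) of vector DNA by BamHI after exposure to compound at 2, 4, 8, 16 and 32 micromolar, with controls of vector cut without compound and uncut vector DNA.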

A-375 [10] = test: Induction of apoptosis in human A375 cells assessed as p53 protein expression at 1 uM after 24 hrs by Western blotting; type: functional, cell-based
In short: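 A375 cells were treated for 24 h, and lysates were probed for p53 by western blot with a p53-specific antibody. Untreated cells served as control and β-actin as loading control.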

Row | Compound | GI50 (ZR-75-1) | GI50 (KB) | GI50 (COLO 205) | GI50 [1] | GI50 (SiHa) | GI50 [2] | GI50 (A2780) | GI50 (MCF7) | GI50 (HOP-62) | GI50 (A549) | GI50 (PC-3) | Activity (A-375 [3]) | Activity (A-375 [4]) | Activity (A-375 [5]) | Activity (A-375 [6]) | Activity (A-375 [7]) | Activity (A-375 [8]) | inhibition [9] | Activity (A-375 [10])
1 | COc1cc2c(cc1OCCCCCCN1CCN(C(=O)c3ccccc3NCc3ccc4ccccc4c3)CC1)N=C[C@@H]1CCCN1C2=O | 160 nM | 150 nM | 180 nM | 160 nM | 150 nM | 170 nM | 190 nM | 140 nM | 1900 nM | 170 nM | 150 nM | – | – | – | – | – | – | – | –
2 | COc1cc2c(cc1OCCCN1CCN(C(=O)c3ccccc3NCc3ccncc3)CC1)N=C[C@@H]1CCCN1C2=O | 180 nM | 150 nM | 190 nM | 170 nM | 1800 nM | 180 nM | 190 nM | 130 nM | 2200 nM | 2000 nM | 1800 nM | – | – | – | – | – | – | – | –
3 | O=C(c1ccccc1NCc1coc2ccccc2c1=O)N1CCNCC1 | – | – | – | – | – | – | – | – | – | – | – | 18.53% | Active | 68.39% | 15.45% | 1.15% | – | – | –
4 | COc1cc2c(cc1OCCCCCN1CCN(C(=O)c3cc(Cl)ccc3NCc3coc4ccccc4c3=O)CC1)N=C[C@@H]1CCCN1C2=O | 160 nM | 160 nM | 2300 nM | 170 nM | 160 nM | 170 nM | 180 nM | 150 nM | 1800 nM | 170 nM | 160 nM | – | – | – | – | – | – | – | –
5 | COc1cc2c(cc1OCCCCCCN1CCN(C(=O)c3ccccc3NCc3cc(OC)c(OC)c(OC)c3)CC1)N=C[C@@H]1CCCN1C2=O | 180 nM | 150 nM | 160 nM | 150 nM | 1800 nM | 170 nM | 170 nM | 140 nM | 1900 nM | 180 nM | 160 nM | – | – | – | – | – | – | – | –
6 | COc1cc2c(cc1OCCCN1CCN(C(=O)c3ccccc3NCc3ccc4ccccc4c3)CC1)N=C[C@@H]1CCCN1C2=O | 150 nM | 150 nM | 180 nM | 140 nM | 160 nM | 170 nM | 170 nM | 140 nM | 1700 nM | 170 nM | 140 nM | 6.32% | Active | 83.66% | 6.32% | 5.486% | Active | – | –
7 | COc1cc2c(cc1OCCCCCN1CCN(C(=O)c3cc(Cl)ccc3NCc3ccc4ccccc4c3)CC1)N=C[C@@H]1CCCN1C2=O | 180 nM | 140 nM | 29000 nM | 170 nM | 1800 nM | 170 nM | 180 nM | 140 nM | 2000 nM | 2000 nM | 170 nM | – | – | – | – | – | – | – | –
8 | COc1cc2c(cc1OCCCCCN1CCN(C(=O)c3ccccc3NCc3ccc4ccccc4c3)CC1)N=C[C@@H]1CCCN1C2=O | 150 nM | 130 nM | 150 nM | 130 nM | 150 nM | 140 nM | 140 nM | 130 nM | 1800 nM | 170 nM | 140 nM | 7.09% | Active | 91.94% | 1.97% | 7.333% | Active | Active | Active
9 | COc1cc2c(cc1OCCCCCN1CCN(C(=O)c3ccccc3NCc3cc(OC)c(OC)c(OC)c3)CC1)N=C[C@@H]1CCCN1C2=O | 160 nM | 140 nM | 2200 nM | 140 nM | 170 nM | 160 nM | 160 nM | 140 nM | 1900 nM | 1900 nM | 140 nM | – | – | – | – | – | – | – | –
10 | COc1cccc2c1C(=O)c1c(O)c3c(c(O)c1C2=O)C[C@@](O)(C(=O)CO)C[C@@H]3O[C@H]1C[C@H](N)[C@H](O)[C@H](C)O1 [DOXORUBICIN HYDROCHLORIDE] | – | 170 nM | 140 nM | 100 nM | 170 nM | 170 nM | 160 nM | 170 nM | 140 nM | – | – | – | – | – | – | – | – | – | –
11 | COc1cc2c(cc1OCCCCCCN1CCN(C(=O)c3ccccc3NCc3ccncc3)CC1)N=C[C@@H]1CCCN1C2=O | 2000 nM | 150 nM | 2600 nM | 170 nM | 1900 nM | 180 nM | 190 nM | 150 nM | 25000 nM | 2200 nM | 1800 nM | – | – | – | – | – | – | – | –
12 | COc1cc2c(cc1O)N=C[C@@H]1CCCN1C2=O | – | 170 nM | 110 nM | – | 170 nM | 160 nM | 140 nM | 170 nM | 150 nM | 160 nM | 200 nM | 23.08% | Active | 67.67% | 12.19% | 2.683% | Active | – | –
13 | COc1cc2c(cc1OCCCN1CCN(C(=O)c3ccccc3NCc3cc(OC)c(OC)c(OC)c3)CC1)N=C[C@@H]1CCCN1C2=O | 170 nM | 150 nM | 170 nM | 150 nM | 170 nM | 170 nM | 180 nM | 140 nM | 2100 nM | 2000 nM | 160 nM | – | – | – | – | – | – | – | –
14 | COc1cc2c(cc1OCCCCCN1CCN(C(=O)c3ccccc3NCc3ccncc3)CC1)N=C[C@@H]1CCCN1C2=O | 2000 nM | 150 nM | 25000 nM | 150 nM | 1800 nM | 170 nM | 170 nM | 160 nM | 2300 nM | 2000 nM | 170 nM | – | – | – | – | – | – | – | –
15 | O=C(c1ccccc1NCc1ccc2ccccc2c1)N1CCNCC1 | – | – | – | – | – | – | – | – | – | – | – | 14.56% | Active | 72.22% | 14.78% | 1.233% | – | – | –
16 | COc1cc2c(cc1OCCCCCN1CCN(C(=O)c3ccccc3NCc3coc4ccccc4c3=O)CC1)N=C[C@@H]1CCCN1C2=O | 160 nM | 150 nM | 2400 nM | 160 nM | 130 nM | 170 nM | 180 nM | 140 nM | 1800 nM | 160 nM | 140 nM | 13.34% | Active | 81.9% | 6.68% | 3.483% | Active | – | –
